ChEMBL document CHEMBL4831560, “Design, Synthesis, and Biological Evaluation of APN and AKT Dual-Target Inhibitors” (ACS Med Chem Lett, 2021)
Calls of active or inactive are those of the source. No cut-off for these calls is given here.

Assays:
Aminopeptidase N = biological target: T1, Aminopeptidase N (Sus scrofa, UniProt P15145); test: Inhibition of APN in pig kidney microsomes assessed as reduction in p-nitroanilide release using L-leu-p-nitroanilide as substrate incubated for 30 mins by UV absorption based analysis
T1 sequence (P15145 whole entry): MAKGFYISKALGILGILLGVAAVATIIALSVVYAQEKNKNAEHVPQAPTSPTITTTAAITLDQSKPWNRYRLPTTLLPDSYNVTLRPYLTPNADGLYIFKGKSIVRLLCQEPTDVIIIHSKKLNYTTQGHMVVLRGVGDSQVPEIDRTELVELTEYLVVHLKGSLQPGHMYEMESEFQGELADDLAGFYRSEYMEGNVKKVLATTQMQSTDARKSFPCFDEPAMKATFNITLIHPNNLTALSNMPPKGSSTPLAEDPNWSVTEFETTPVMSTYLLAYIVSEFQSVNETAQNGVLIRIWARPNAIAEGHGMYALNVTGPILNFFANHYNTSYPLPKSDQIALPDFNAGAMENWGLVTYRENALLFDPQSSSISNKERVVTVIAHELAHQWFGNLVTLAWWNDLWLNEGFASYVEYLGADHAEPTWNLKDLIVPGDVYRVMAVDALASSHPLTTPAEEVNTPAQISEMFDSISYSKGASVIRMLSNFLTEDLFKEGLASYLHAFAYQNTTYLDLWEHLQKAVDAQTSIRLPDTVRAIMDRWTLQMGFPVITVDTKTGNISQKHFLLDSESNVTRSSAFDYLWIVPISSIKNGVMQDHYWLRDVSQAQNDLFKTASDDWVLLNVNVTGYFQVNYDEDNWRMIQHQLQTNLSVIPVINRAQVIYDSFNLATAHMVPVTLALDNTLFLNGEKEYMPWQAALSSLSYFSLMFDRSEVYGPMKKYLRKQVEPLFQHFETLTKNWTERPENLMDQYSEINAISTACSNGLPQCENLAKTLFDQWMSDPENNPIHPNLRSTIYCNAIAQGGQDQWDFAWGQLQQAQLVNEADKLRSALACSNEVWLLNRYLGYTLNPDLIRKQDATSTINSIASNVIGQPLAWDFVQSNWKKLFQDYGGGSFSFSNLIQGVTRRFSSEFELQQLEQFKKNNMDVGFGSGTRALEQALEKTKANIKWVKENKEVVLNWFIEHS

[1] = biological target: T2, RAC-alpha serine/threonine-protein kinase (Homo sapiens, UniProt P31749); conditions: dose 200.0 nM, time 40.0 min
MCF7 = test: Antiproliferative activity against human MCF7 cells assessed as reduction in cell viability incubated for 72 hrs by MTT assay; type: functional, cell-based; conditions: MCF7, 72 h
NCI-H1975 = test: Antiproliferative activity against human NCI-H1975 cells assessed as reduction in cell viability incubated for 72 hrs by MTT assay; type: functional, cell-based; conditions: NCI-H1975, 72 h
HUVEC = test: Anti-angiogenic activity against HUVEC cells assessed as inhibition of tubular structure formation at 10 uM […] by Matrigel based phase contrast microscopic analysis; type: functional, cell-based; conditions: Homo sapiens
AGS = test: Antiproliferative activity against human AGS cells assessed as reduction in cell viability incubated for 72 hrs by MTT assay; type: functional, cell-based
[2] = biological target: T2, RAC-alpha serine/threonine-protein kinase; test: Inhibition of AKT1 (unknown origin) incubated for 40 mins in presence of ATP by Kinase-Glo reagent based luminescence analysis
[3] = biological target: T3, Aminopeptidase N (Sus scrofa) (UniProt P15145); test: Potency index, ratio of bestatin IC50 to test compound IC50 for inhibition of APN in pig kidney microsomes assessed as reduction in p-nitroanilide release using L-leu-p-nitroanilide as substrate incubated for 30 mins by UV absorption based analysis
T3 sequence (whole entry): T1 sequence (P15145 whole entry)

[4] = biological target: T4, Serine/threonine-protein kinase AKT (Homo sapiens) (UniProt P31751+Q9Y243+P31749); test: Inhibition of AKT in human AGS cells assessed as inhibition of GSK3beta phosphorylation up to 10 uM by immunoblot analysis; type: cell-based; conditions: dose microM <=10, time 2-6 hrs, TDE = time-dependent effect
Summary of the method: (§1)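 Western blot in AGS cells treated with DMSO or compound at 2 or 10 μM for 2 or 6 h. Phospho-GSK3β was probed with β-actin as loading control and blots were quantified. Three independent experiments were run, with Student's two-tailed t test against control.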

[5] = biological target: T4, Serine/threonine-protein kinase AKT (Homo sapiens); test: Inhibition of AKT in human AGS cells assessed as inhibition of GSK3beta phosphorylation incubated for up to 6 hrs by immunoblot analysis; type: cell-based; conditions: dose 2-10 µM, time hrs <=6; summary of the method: as §1

T2 sequence (P31749 whole entry): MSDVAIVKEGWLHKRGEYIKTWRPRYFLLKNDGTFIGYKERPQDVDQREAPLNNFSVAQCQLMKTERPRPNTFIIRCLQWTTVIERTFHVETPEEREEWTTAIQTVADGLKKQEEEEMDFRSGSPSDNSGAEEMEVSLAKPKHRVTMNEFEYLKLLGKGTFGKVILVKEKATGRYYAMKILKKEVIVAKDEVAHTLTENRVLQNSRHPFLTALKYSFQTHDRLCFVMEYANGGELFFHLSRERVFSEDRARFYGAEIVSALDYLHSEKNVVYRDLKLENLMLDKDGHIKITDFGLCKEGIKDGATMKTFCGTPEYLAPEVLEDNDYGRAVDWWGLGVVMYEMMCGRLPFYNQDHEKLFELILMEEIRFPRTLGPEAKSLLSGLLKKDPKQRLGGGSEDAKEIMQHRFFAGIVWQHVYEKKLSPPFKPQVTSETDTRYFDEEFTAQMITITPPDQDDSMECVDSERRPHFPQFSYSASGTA
T4 sequence (P31749 whole entry, looked up): as the sequence (P31749 whole entry) above
T4 sequence (P31751 whole entry, looked up): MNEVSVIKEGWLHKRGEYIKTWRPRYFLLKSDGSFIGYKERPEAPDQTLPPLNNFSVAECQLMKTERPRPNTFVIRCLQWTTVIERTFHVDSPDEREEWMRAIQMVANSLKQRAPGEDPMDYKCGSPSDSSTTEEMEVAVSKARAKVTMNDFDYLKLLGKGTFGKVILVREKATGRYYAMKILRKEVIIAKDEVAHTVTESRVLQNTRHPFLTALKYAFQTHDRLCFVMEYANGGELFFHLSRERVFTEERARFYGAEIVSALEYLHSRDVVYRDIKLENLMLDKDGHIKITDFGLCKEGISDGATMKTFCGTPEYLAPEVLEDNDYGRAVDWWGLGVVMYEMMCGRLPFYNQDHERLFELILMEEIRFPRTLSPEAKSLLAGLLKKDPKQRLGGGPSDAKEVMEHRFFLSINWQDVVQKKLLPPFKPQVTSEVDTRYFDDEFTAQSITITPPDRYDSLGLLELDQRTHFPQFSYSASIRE
T4 sequence (Q9Y243 whole entry, looked up): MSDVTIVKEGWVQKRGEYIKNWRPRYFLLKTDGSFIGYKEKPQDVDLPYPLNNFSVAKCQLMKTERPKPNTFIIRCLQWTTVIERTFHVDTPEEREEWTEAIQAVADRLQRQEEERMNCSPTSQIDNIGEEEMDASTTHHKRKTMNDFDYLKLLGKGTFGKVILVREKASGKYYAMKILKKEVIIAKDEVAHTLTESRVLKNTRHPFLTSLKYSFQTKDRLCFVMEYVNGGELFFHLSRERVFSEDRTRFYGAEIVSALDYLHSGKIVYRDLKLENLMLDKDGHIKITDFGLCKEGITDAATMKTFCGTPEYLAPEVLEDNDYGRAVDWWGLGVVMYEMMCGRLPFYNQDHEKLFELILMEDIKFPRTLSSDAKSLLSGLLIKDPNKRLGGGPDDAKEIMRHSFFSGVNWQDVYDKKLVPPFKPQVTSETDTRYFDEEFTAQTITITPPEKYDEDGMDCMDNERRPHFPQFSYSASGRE

IC50 (Aminopeptidase N) | inhibition [1] | Structure (SMILES) | other results
5400 nM |  | O=C(NC1CCN(c2ncnc3[nH]ccc23)CC1)N[C@@H](C(=O)NO)c1ccccc1 | 
670 nM | 21% | NC1(C(=O)N[C@H](Cc2ccccc2)C(=O)NO)CCN(c2ncnc3[nH]ccc23)CC1 | 
127000 nM | 5% | NC1(C(=O)N[C@@H](Cc2c[nH]c3ccccc23)C(=O)NO)CCN(c2ncnc3[nH]ccc23)CC1 | 
210 nM | 29% | CC(C)C[C@@H](NC(=O)N1CCN(c2ncnc3[nH]ccc23)CC1)C(=O)NO | 
32400 nM | 7% | CC(C)C[C@H](NC(=O)C1(N)CCN(c2ncnc3[nH]ccc23)CC1)C(=O)NO | 
159000 nM | 2% | NC1(C(=O)N[C@@H](Cc2ccccc2)C(=O)NO)CCN(c2ncnc3[nH]ccc23)CC1 | 
900 nM | 7% | O=C(NC1CCN(c2ncnc3[nH]ccc23)CC1)N[C@H](Cc1ccccc1)C(=O)NO | 
960 nM | 60% | NC1(C(=O)N[C@@H](C(=O)NO)c2ccccc2)CCN(c2ncnc3[nH]ccc23)CC1 | IC50 (MCF7): 24800 nM; IC50 (NCI-H1975): 20300 nM; Activity (HUVEC): Active; IC50 (AGS): 30700 nM; IC50 [2]: 121 nM
1040 nM |  | O=C(NO)[C@H](NC(=O)N1CCN(c2ncnc3[nH]ccc23)CC1)c1ccccc1 | 
1490 nM | 35% | NC1(C(=O)N[C@H](C(=O)NO)c2ccccc2)CCN(c2ncnc3[nH]ccc23)CC1 | 
260 nM | 11% | O=C(NO)[C@@H](Cc1ccccc1)NC(=O)N1CCN(c2ncnc3[nH]ccc23)CC1 | 
50 nM | 2% | CC(C)C[C@@H](NC(=O)C1CCN(c2ncnc3[nH]ccc23)CC1)C(=O)NO | Ratio IC50 [3]: 70
710 nM | 7% | O=C(N[C@H](Cc1ccccc1)C(=O)NO)C1CCN(c2ncnc3[nH]ccc23)CC1 | 
 |  | CC(C)C[C@H](NC(=O)[C@@H](O)[C@H](N)Cc1ccccc1)C(=O)O [UBENIMEX] | IC50 (MCF7): > 200000 nM; IC50 (NCI-H1975): > 200000 nM; Activity (HUVEC): Active; IC50 (AGS): > 200000 nM
390 nM |  | O=C(N[C@@H](C(=O)NO)c1ccccc1)C1CCN(c2ncnc3[nH]ccc23)CC1 | 
 |  | COc1ccc(Cn2ccc3ccc(C(=O)NO)cc32)cc1 | Activity (HUVEC): inactive
710 nM | 4% | CC(C)C[C@@H](NC(=O)NC1CCN(c2ncnc3[nH]ccc23)CC1)C(=O)NO | 
140000 nM | 5% | CC(C)[C@H](NC(=O)C1(N)CCN(c2ncnc3[nH]ccc23)CC1)C(=O)NO | 
 |  | NC1(C(=O)N[C@@H](CCO)c2ccc(Cl)cc2)CCN(c2nc[nH]c3nccc2-3)CC1 [CAPIVASERTIB] | IC50 (MCF7): 4200 nM; IC50 (NCI-H1975): 2700 nM; Activity (HUVEC): inactive; IC50 (AGS): 9600 nM
4160 nM | 3% | NC1(C(=O)N[C@H](Cc2c[nH]c3ccccc23)C(=O)NO)CCN(c2ncnc3[nH]ccc23)CC1 | 
210 nM | 43% | CC(C)C[C@@H](NC(=O)C1(N)CCN(c2ncnc3[nH]ccc23)CC1)C(=O)NO | IC50 (MCF7): 32700 nM; IC50 (NCI-H1975): 27400 nM; inhibition [4]: Tde; Activity (HUVEC): Active; IC50 (AGS): 52400 nM; IC50 [2]: 270 nM; inhibition [5]: Dose-Dependent Effect
470 nM | 6% | CC(C)[C@@H](NC(=O)C1(N)CCN(c2ncnc3[nH]ccc23)CC1)C(=O)NO | 
